Each structure is given as a SMILES string.

The subject of test [1] is MDA-MB-231. Description: Antiproliferative activity against human MDA-MB-231 cells assessed as cell growth inhibition at 10 uM after 24 hrs by MTT assay. Format: functional. The note with it: MDA-MB-231, 24 h, read-out: GI. In a few lines: (§1)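 MTT viability assay. Cells seeded at 5 × 10³ per well and cultured with or without compound for 24 h. MTT (5 mg/ml in PBS) was then added in fresh medium and incubated 2 h at 37 °C, followed by DMSO and 1 min agitation. Absorbance was read at 570 nm. Percent inhibition of proliferation was calculated relative to the untreated control. Dose-response used […].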

The test system of test [2] is K562. Description: Antiproliferative activity against human K562 cells assessed as cell growth inhibition at 1 uM after 24 hrs by MTT assay. Format: functional. The note with it: K562, 24 h, read-out: GI. The essentials:
as §1

Test [3] has as its system K562. Put plainly: Antiproliferative activity against human K562 cells assessed as cell growth inhibition at 10 uM after 24 hrs by MTT assay. It counts as functional. The following applies: K562, 24 h, read-out: GI. The essentials:
as §1

The subject of test [4] is MDA-MB-231. Put plainly: Antiproliferative activity against human MDA-MB-231 cells assessed as cell growth inhibition at 1 uM after 24 hrs by MTT assay. It counts as functional. The following applies: MDA-MB-231, 24 h, read-out: GI. In a few lines: as §1
In test [5] the test system is K562. Description: Antiproliferative activity against human K562 cells assessed as cell growth inhibition at 0.01 uM after 24 hrs by MTT assay. Format: functional. The following applies: K562, 24 h, read-out: GI. The essentials:
as §1

The test system of test [6] is K562. Put plainly: Antiproliferative activity against human K562 cells assessed as cell growth inhibition at 0.1 uM after 24 hrs by MTT assay. The note with it: K562, 24 h, read-out: GI. Format: functional. In a few lines: as §1
For test [7], the system named is K562. Put plainly: Antiproliferative activity against human K562 cells assessed as cell growth inhibition after 24 hrs by MTT assay. Format: functional, cell-based. The following applies: K562, 24 h. In a few lines: as §1
Test [8] relates to K562. Put plainly: Antiproliferative activity against human K562 cells assessed as cell growth inhibition at 0.5 uM after 24 hrs by MTT assay. The following applies: K562, 24 h, read-out: GI. Format: functional. The essentials: as §1
For test [9], the system named is MDA-MB-231. Put plainly: Antiproliferative activity against human MDA-MB-231 cells assessed as cell growth inhibition after 24 hrs by MTT assay. It counts as functional, cell-based. The note with it: MDA-MB-231, 24 h. The essentials:
as §1

Test [10] concerns MDA-MB-231. Put plainly: Antiproliferative activity against human MDA-MB-231 cells assessed as cell growth inhibition at 0.5 uM after 24 hrs by MTT assay. The note with it: MDA-MB-231, 24 h, read-out: GI. It counts as functional. The essentials:
as §1

In test [11] the test system is MDA-MB-231. Put plainly: Antiproliferative activity against human MDA-MB-231 cells assessed as cell growth inhibition at 0.01 uM after 24 hrs by MTT assay. The note with it: MDA-MB-231, 24 h, read-out: GI. It counts as functional. In a few lines:
as §1

Test [12] concerns MDA-MB-231. Put plainly: Antiproliferative activity against human MDA-MB-231 cells assessed as cell growth inhibition at 0.1 uM after 24 hrs by MTT assay. Format: functional. The following applies: MDA-MB-231, 24 h, read-out: GI. The essentials:
as §1

On to `c1ccc(-c2cn(-c3cc4nnnn4c4ccccc34)nn2)cc1`, for which the inhibition of growth at 10 µM was determined as 56% with MDA-MB-231 [1] and 29.9% in the test with K562 [3]. In addition, the results for the inhibition of growth at 1 µM in the test with K562 [2] and with MDA-MB-231 [4] were 20.6% and 52.5%, respectively.
On the same counts, the results for `Cc1ccc(-c2cn(-c3cc4nnnn4c4ccccc34)nn2)cc1` are 54%, 44.1%, 20.6% and 47.7%.
With `c1ccc(CCc2cn(-c3cc4nnnn4c4ccccc34)nn2)cc1`, the inhibition of growth at 10 µM in the test on MDA-MB-231 [1] was 60.8%; in the test with K562 [3] it was 38.1%. Also, the inhibition of growth at 1 µM in the test with K562 [2] was determined as 26.7%; in the test on MDA-MB-231 [4], 50.5%.
With `OCc1cn(-c2cc3nnnn3c3ccccc23)nn1`, the inhibition of growth at 10 µM with MDA-MB-231 [1] came out at 46.8%; in the test on K562 [3] it was 36.9%. The results for the inhibition of growth at 1 µM in the test with K562 [2] and in the test on MDA-MB-231 [4] were 21.8% and 45.8%, respectively.
On to `OCCCc1cn(-c2cc3nnnn3c3ccccc23)nn1`, for which the inhibition of growth at 0.01 µM in the test on K562 [5] turned out to be 9%. Moreover, the inhibition of growth at 10 µM is 46.1% with MDA-MB-231 [1] and 52.4% in the test with K562 [3]. Moreover, the results for the inhibition of growth at 1 µM in the test with K562 [2] and in the test on MDA-MB-231 [4] were 47.1% and 42%, respectively. The inhibition of growth at 0.1 µM in the test on K562 [6] was 22%. For the same compound, the IC50 in the test with K562 [7] stood at 4600 nM. The inhibition of growth at 0.5 µM with K562 [8] was 30%.
In the case of `ClCCCc1cn(-c2cc3nnnn3c3ccccc23)nn1`, in the test with MDA-MB-231 [9], the IC50 was 800 nM. Also, the inhibition of growth at 0.5 µM with MDA-MB-231 [10] came to 46%. Further, the inhibition of growth at 10 µM in the test on MDA-MB-231 [1] is 70.1%; in the test on K562 [3], 35.2%. Also, the inhibition of growth at 1 µM in the test on K562 [2] came out at 19.9%; in the test on MDA-MB-231 [4] it was 60.2%. The inhibition of growth at 0.01 µM in the test on MDA-MB-231 [11] was found to be 11%. For the same compound, the inhibition of growth at 0.1 µM in the test on MDA-MB-231 [12] was 24%.
As for `CCCCc1cn(-c2cc3nnnn3c3ccccc23)nn1`, the inhibition of growth at 10 µM with MDA-MB-231 [1] was found to be 57.1%; with K562 [3] it was 34.1%. In addition, the inhibition of growth at 1 µM with K562 [2] amounted to 28.2%; in the test with MDA-MB-231 [4], 55.3%.
Turning to `CCCCCCc1cn(-c2cc3nnnn3c3ccccc23)nn1`, the inhibition of growth at 10 µM in the test on MDA-MB-231 [1] came to 53.4%; in the test on K562 [3], 37.4%. The inhibition of growth at 1 µM came out at 19.1% in the test with K562 [2] and 49.7% in the test on MDA-MB-231 [4].
Regarding `CCCCCc1cn(-c2cc(-n3cc(CCCCC)nn3)c3ccccc3n2)nn1`, the inhibition of growth at 10 µM with MDA-MB-231 [1] and with K562 [3] was below 30% each time.
Take `ClCCCc1cn(-c2cc(-n3cc(CCCCl)nn3)c3ccccc3n2)nn1`: the inhibition of growth at 10 µM in the test on MDA-MB-231 [1] and with K562 [3] was below 30% in each case.
`CCCCc1cn(-c2cc(-n3cc(CCCC)nn3)c3ccccc3n2)nn1`: the inhibition of growth at 10 µM in the test on MDA-MB-231 [1] and in the test with K562 [3] was below 30% each time.
In the case of `CCCCCCc1cn(-c2cc(-n3cc(CCCCCC)nn3)c3ccccc3n2)nn1`, the inhibition of growth at 10 µM in the test on MDA-MB-231 [1] and in the test with K562 [3] was below 30% in each case.

(Values after ChEMBL document CHEMBL2021838, “Solvent effect on copper-catalyzed azide-alkyne cycloaddition (CuAAC): synthesis of novel triazolyl substituted quinolines as potential anticancer agents” (Bioorg Med Chem Lett, 2012).)
